Assay outcomes deposited in PubChem by Broad Institute.
DYRK1A inh: rat Dyrk1A kinase inhibitors, primary screen, biochemical, single point, plate reader; 310,000 tested, 0.43% active; ADP-Glo luminescence, NFATc1 peptide; inhibition, % at 12.5 µM; in the data active means inhibition above about 50%;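 further: plate controls were vehicle with enzyme for no effect and no enzyme for full effect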
CAL PDZ FP-1: untagged CAL PDZ binding inhibitors, primary screen, biochemical, fluorescence polarization, HTS | purified CAL PDZ, TMR-peptide fluorescence polarization, 1 h | Golgi-associated PDZ and coiled-coil motif-containing protein (Homo sapiens), Q9HD26 | 300,000 tested, 0.92% active | inhibition, % at 24.9 µM;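 active means mean inhibition of at least 30% with at least half of replicates also reaching 30%; inconclusive means no clear call, values can overlap the other calls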;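 further: 0% = DMSO neutral control and 100% = excess unlabeled competitor peptide PRC23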
ALR inh: inhibitors of human ALR sulfhydryl oxidase, primary screen, biochemical, H2O2 detection, HRP-luminol luminescence, single point; inhibition, % (no concentration beside the values); 290,000 tested, 3.8% active; purified ALR, DTT oxidation; AID 485317, 2010;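 active means mean replicate inhibition above about 79%, with every replicate also reaching it, limit read from the data; inconclusive means only one of the two criteria met; inactive means mean below limit and not every replicate reaching it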
Target sequence (P55789 whole entry, looked up): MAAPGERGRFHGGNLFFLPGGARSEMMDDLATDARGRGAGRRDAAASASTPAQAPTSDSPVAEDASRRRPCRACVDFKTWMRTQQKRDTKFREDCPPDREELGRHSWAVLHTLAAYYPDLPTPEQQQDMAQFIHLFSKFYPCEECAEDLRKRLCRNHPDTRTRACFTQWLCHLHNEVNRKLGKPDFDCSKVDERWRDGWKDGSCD
CAL PDZ FP-2: CAL PDZ peptide-binding inhibitors, primary screen, biochemical, fluorescence polarization, Cer-tagged CAL PDZ, HTS; Golgi-associated PDZ and coiled-coil motif-containing protein (Homo sapiens), Q9HD26; purified CAL PDZ, TMR-peptide fluorescence polarization, 1 h; inhibition, % at 20 µM; AID 504414, 2011; 330,000 tested, 0.02% active;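 active means highest replicate inhibition of at least 40%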;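 further: plate controls were DMSO neutral control wells for no effect and unlabeled competitor peptide control wells for full effect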
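Test system: tagged CAL PDZ domain / Buffer or medium: sodium phosphate/NaCl buffer pH 7.4 with TCEP, IgG, Thesit / Reagent: TMR-labelled reporter peptide T*-PRC34 bound in PDZ groove / Compound dosing: single point, 20 µM / Schedule: 1 h incubation at room temperature before polarization reading / Technique: fluorescence polarization (mP) / Benchmarks: unlabelled peptide, DMSO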
Rtt109 Vps75: inhibitors of C. albicans Rtt109/Vps75 HAT, primary screen, biochemical, ThioGlo CoA-SH fluorescence, plate reader | 330,000 tested, 0.16% active | inhibition, % at 34.9 µM | AID 540336, 2011 | purified Rtt109/Vps75, 4 h;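 active means inhibition of at least 50% in every replicate; inconclusive means best replicate reaches 50% inhibition but some replicates fall short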
Target sequence (Q5AAJ8 whole entry, looked up): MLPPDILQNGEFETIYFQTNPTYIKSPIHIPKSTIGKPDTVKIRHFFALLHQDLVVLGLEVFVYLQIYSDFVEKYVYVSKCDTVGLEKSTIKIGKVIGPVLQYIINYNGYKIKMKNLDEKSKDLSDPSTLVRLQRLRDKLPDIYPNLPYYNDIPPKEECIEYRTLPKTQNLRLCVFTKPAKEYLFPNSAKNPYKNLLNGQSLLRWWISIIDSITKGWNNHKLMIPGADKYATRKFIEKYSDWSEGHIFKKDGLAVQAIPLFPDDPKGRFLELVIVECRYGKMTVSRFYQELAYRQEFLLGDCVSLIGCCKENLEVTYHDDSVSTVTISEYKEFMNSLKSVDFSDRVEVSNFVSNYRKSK
An asterisk follows results filed as active; ? = inconclusive; / = not tested or not shown. Most compounds without a hit are left out; they make up all but 4.3% or so of the library.

SMILES	DYRK1A inh	CAL PDZ FP-1	ALR inh	CAL PDZ FP-2	Rtt109 Vps75
N=c1n(CC(=O)c2ccc(Br)s2)c2ccccc2n1Cc1ccccc1	-2	38*	2	-2	?
CCN(CC)CCCN(C(=O)c1ccc(OC)cc1)c1nc(-c2ccc(OC)cc2)cs1	7	6	/	-3	15
Cc1ccc2nc(N3CCN(Cc4nnnn4C4CCCC4)CC3)c(C#N)cc2c1	5	55*	-7	-2	-11
O=C(NCc1cccnc1)C(=O)N/N=C/c1ccc([N+](=O)[O-])cc1	/	-1	-8	0	-1
CCn1cc(C(=O)Nc2sc(C)c(C)c2C(=O)OC)cn1	2	-3	-2	-2	3
O=c1c2ccccc2[nH]c(=S)n1CCCN1CCOCC1	4	/	87*	-1	1
CN(C(=S)NC(=O)c1ccccc1Br)C1CCCCC1	18	-3	99*	-1	/
COc1ccc(NC(=O)CSc2c(C)n[nH]c2C)cc1	7	/	99*	0	30
O=C1C[C@H](c2ccc(O)cc2)Oc2cc(O[C@@H]3O[C@H](CO)[C@@H](O)[C@H](O)[C@H]3O)cc(O[C@@H]3O[C@H](CO)[C@@H](O)[C@H](O)[C@H]3O)c21	8	3	49	0	1
O=C1CCCN1CCC(=O)N1CCCC(Nc2ccc(F)cc2)C1 (stereo not drawn)	5	-7	46	-3	-5
CCCCN(CCCNC(=O)C1CCN(S(=O)(=O)CC)CC1)c1ccccc1	2	-1	99*	-2	-1
C=CCn1c(CNC(=O)c2cccs2)nnc1SCC(=O)c1ccc(Br)cc1	4	/	86*	-1	1
CCOC(=O)Cc1csc(NC(=O)CSc2nc(=O)[nH]c3c2CCCC3)n1	-6	-1	96*	-1	-2
CCCCc1ccc(-n2c(Cc3cccs3)n[nH]c2=S)cc1	2	-2	35	-3	72*
Cc1cccc(C)c1NC(=O)CCCSc1nnc(-c2ccc(F)cc2)n1-c1ccccc1	2	-6	96*	-1	4
COc1cc(/C=N/NC(=O)Cn2cnc3c2c(=O)n(C)c(=O)n3C)ccc1O	-5	-2	100*	0	-1
CCOC(=O)c1c(C)cc(C)[nH]c1=O	-2	0	-3	0	-3
CCOC(=O)N1CCC(NC(=O)CS(=O)(=O)Cc2nc(-c3ccccc3Cl)oc2C)CC1	1	3	19	-1	4
O=C(CCC1CCCN(C(=O)c2ccc3cc[nH]c3c2)C1)NCc1ccc(F)c(F)c1 (stereo not drawn)	2	/	-19	0	10
COc1cc([C@H]2OC[C@H]3[C@@H]2CO[C@H]3c2ccc(O)c(OC)c2)ccc1O	18	-4	98*	-1	-2
CN(C(=O)CSc1nc(-c2ccc(C(C)(C)C)cc2)c(C#N)c(=O)[nH]1)C1CCCCC1	-13	-6	93*	-12	15
O=C(CN(C(=O)c1csnn1)c1ccccc1Cl)NC1CCCC1	7	/	-2	-1	-9
O=c1/c(=C/c2ccco2)sc2n1CN(c1ccccc1)CN=2	48	-7	8	1	3
COc1ccc(OC)c(NC(=O)C(C)SCc2nc3sc(C)c(C)c3c(=O)[nH]2)c1 (stereo not drawn)	7	15	/	-2	6
CC(=O)CSc1nc2ccc(Nc3nc(N4CCOCC4)nc(N4CCOCC4)n3)cc2s1	-5	-1	99*	-1	-9
SMILES	DYRK1A inh	CAL PDZ FP-1	ALR inh	CAL PDZ FP-2	Rtt109 Vps75
Cc1[nH]nc2c1C(C1CC=CCC1)C(C#N)=C(N)O2 (stereo not drawn)	0	10	/	-2	9
Cc1ccc(-n2c(Cc3noc4ccccc34)n[nH]c2=S)cc1	7	-3	41	0	-3
CC1CCCCC12NC(=O)N(CC(=O)OCc1cccc(F)c1)C2=O (stereo not drawn)	/	56*	-1	0	-6
Cc1nccn1-c1ccc(C=O)cc1	-2	121*	-2	0	-7
Cc1cc(N2C(=O)C(O)=C(C(=O)c3ccc(C)o3)C2c2ccc([N+](=O)[O-])cc2)no1 (stereo not drawn)	4	-5	97*	-2	8
Cc1ccccc1-c1ccc(Nc2ccc(N3CCOCC3)cc2)nn1	5	0	93*	/	-2
CN(C)S(=O)(=O)c1cc(C(=O)OCCn2cnc3c2c(=O)n(C)c(=O)n3C)ccc1Cl	3	-3	-2	-1	-4
Cc1nn(CCOc2cccc(Br)c2)c(C)c1[N+](=O)[O-]	/	59*	46	-1	0
CC(C)(NS(=O)(=O)OCC(Cl)(Cl)Cl)c1ccccc1	9	-1	1	0	0
Cc1ccccc1NCc1ccc([N+](=O)[O-])s1	1	0	/	/	9
O=S1c2ccccc2Nc2ccccc21	2	-2	87*	2	-2
Cc1c(C2Nc3ccccc3NC3=C2C(=O)CC(C)(C)C3)cnn1C (stereo not drawn)	-2	-2	68	0	-4
CC(C)c1nc(=S)n(-c2ccccc2)[nH]1	4	-2	90*	-1	18
CN1C[C@@H]2[C@@H]3C(=O)N(C)C(=O)[C@@H]3[C@](C)(C1=O)N2C(=O)c1ccc(C(C)(C)C)cc1	0	2	/	0	-52
CCCC(=O)Nc1ccc(-c2csc(N/N=C\c3ccncc3)n2)cc1	/	/	98*	-1	22
COc1ccc(-n2nc(C(=O)NCC(=O)Nc3cccc(Cl)c3)c3ccccc3c2=O)cc1	-2	1	3	-3	-21
CC(C)(C)[C@H]1COC(=O)CCC/C=C/C[C@H](CC(=O)N(CCO)Cc2ccccc2)C(=O)N1	1	-3	-2	0	4
COc1ccc(N2CCN(C(=O)CCc3nnc4ccc(N5CCC(C)CC5)nn34)CC2)cc1	7	-4	90*	-2	31
O=c1c(/C=N/OCc2ccc(Cl)cc2Cl)c[nH]n1-c1cccc(Cl)n1	1	1	98*	-1	0
CC1CCCN(CCOc2ccc3ccccc3c2Br)C1 (stereo not drawn)	9	-2	-11	-4	18
Cc1cc(C)c2c(N)c(S(=O)(=O)Cc3ccccc3)sc2n1	7	-3	91*	-1	-10
Cc1nc(/C=[N+](\[O-])C(C)(C)/C=N/O)n(O)c1C	3	59*	-2	0	-8
NC(=O)CC[C@@H]1NC(=O)[C@@H]2CCCN2C(=O)c2cc([N+](=O)[O-])cc(I)c2NCCC[C@@H](C(N)=O)NC1=O	/	/	-6	/	/
CC(=O)c1c(C)[nH]c(C(=O)COC(=O)c2ccc(Cl)nc2)c1C	-1	-3	0	1	-4
